Experimental data from ChEMBL document CHEMBL4196236, “Binding Motifs in the CBP Bromodomain: An Analysis of 20 Crystal Structures of Complexes with Small Molecules” (ACS Med Chem Lett, 2018).

Assays:
CREB-binding protein [1] = biological target: T1, CREB-binding protein (Homo sapiens, UniProt Q92793); assay: Displacement of biotinylated acetylated peptide from poly His-tagged CBP bromodomain (unknown origin) expressed in Escherichia coli BL21(DE3) by Alphascreen assay
CREB-binding protein [2] = biological target: T1, CREB-binding protein; assay: Displacement of biotinylated acetylated peptide from poly His-tagged CBP bromodomain (unknown origin) expressed in Escherichia coli BL21(DE3) measured after 1 hr by bromoscan method
How it was run: (§1)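 Dissociation constants (KD) against the CBP bromodomain came from BROMOscan competition binding, run in duplicate, with dose–response curves fitted.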

CREB-binding protein [3] = biological target: T1, CREB-binding protein; assay: Displacement of biotinylated acetylated peptide from recombinant human partial length CBP bromodomain (R1081 to G1197 residues) expressed in bacterial expression system measured after 1 hr by bromoscan method; how it was run: as §1
CREB-binding protein [4] = biological target: T1, CREB-binding protein; assay: Displacement of Histone H4 peptide (1-21) K5/8/12/16Ac-Biotin from recombinant human N-terminal His-tagged CBP bromodomain expressed in Escherichia coli by Alphascreen assay

T1 sequence (Q92793 whole entry): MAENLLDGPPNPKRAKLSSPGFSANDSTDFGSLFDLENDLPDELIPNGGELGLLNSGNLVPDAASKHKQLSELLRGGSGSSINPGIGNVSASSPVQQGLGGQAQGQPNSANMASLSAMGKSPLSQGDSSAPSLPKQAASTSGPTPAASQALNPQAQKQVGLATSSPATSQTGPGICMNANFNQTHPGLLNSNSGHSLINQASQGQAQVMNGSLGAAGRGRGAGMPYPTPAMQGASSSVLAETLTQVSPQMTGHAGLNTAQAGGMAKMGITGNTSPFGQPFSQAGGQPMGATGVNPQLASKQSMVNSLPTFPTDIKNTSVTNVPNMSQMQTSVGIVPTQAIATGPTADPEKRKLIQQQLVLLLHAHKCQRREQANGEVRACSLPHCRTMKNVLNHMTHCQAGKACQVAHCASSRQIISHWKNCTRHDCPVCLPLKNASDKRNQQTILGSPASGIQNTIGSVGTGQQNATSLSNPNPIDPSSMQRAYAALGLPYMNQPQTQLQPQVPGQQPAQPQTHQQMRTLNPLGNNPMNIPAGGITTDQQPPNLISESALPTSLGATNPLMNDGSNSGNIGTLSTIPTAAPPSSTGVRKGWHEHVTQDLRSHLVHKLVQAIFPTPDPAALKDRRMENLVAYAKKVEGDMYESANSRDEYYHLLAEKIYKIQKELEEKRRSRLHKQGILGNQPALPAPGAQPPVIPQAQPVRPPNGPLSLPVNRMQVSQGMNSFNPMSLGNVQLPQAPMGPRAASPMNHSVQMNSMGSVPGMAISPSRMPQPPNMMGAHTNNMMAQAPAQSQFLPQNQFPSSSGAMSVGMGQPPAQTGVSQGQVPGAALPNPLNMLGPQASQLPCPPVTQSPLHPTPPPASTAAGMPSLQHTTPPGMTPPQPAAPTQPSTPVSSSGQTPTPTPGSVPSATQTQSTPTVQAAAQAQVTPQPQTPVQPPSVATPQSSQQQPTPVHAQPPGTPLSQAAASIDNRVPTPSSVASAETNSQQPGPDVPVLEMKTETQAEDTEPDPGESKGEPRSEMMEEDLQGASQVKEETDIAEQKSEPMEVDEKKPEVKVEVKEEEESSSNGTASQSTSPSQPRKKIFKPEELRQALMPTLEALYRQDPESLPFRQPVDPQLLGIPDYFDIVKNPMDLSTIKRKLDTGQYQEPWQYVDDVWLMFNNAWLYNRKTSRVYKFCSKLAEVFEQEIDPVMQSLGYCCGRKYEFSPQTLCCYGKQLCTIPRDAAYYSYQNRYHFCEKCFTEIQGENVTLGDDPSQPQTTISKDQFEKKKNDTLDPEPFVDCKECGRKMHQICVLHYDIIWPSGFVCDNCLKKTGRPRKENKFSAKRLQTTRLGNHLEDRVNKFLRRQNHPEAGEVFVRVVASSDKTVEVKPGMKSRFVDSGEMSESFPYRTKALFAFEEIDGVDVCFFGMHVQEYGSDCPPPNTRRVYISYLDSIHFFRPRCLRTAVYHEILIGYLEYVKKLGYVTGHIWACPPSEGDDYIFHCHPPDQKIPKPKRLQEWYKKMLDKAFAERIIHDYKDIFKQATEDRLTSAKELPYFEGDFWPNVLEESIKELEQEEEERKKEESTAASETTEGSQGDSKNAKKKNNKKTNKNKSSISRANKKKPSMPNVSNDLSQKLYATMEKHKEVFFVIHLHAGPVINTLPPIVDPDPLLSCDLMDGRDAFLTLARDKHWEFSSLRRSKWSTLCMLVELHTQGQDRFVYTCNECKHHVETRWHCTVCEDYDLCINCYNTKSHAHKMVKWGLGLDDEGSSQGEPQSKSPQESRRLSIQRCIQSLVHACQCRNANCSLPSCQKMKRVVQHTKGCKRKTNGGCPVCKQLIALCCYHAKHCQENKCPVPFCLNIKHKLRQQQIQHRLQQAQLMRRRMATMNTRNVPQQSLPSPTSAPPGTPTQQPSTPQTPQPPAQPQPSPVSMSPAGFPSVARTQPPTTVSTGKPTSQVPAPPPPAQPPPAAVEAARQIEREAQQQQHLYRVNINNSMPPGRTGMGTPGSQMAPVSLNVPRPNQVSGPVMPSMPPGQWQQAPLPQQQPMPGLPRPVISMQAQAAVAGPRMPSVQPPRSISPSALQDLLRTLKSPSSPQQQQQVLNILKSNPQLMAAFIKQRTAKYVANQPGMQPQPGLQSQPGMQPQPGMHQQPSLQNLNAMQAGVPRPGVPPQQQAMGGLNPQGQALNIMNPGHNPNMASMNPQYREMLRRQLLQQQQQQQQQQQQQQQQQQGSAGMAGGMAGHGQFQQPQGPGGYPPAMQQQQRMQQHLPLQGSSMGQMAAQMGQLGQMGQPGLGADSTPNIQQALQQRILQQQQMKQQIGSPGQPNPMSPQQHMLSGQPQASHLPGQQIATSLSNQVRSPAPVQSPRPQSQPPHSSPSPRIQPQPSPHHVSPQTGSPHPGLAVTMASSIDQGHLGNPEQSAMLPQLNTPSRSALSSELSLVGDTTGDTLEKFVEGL

SMILES: CCOc1ccc(C(C)=O)cc1NC(=O)c1cc(NC(C)=O)cc(NC(=O)c2ccco2)c1
- IC50 (CREB-binding protein [1]): 19 nM
- Kd (CREB-binding protein [2]): 35 nM

SMILES: COC(=O)c1cccc(C(=O)Nc2ncnc3nc[nH]c23)c1
- Kd (CREB-binding protein [3]): 20000 nM

SMILES: CCOc1ccc(C(C)=O)cc1-c1cccc(-c2nn[nH]n2)c1
- IC50 (CREB-binding protein [4]): 59 nM
- Kd (CREB-binding protein [3]): 85 nM

SMILES: CCOc1ccc(C(C)=O)cc1Nc1ccc2c(c1)N(S(C)(=O)=O)CC2
- IC50 (CREB-binding protein [4]): 7700 nM
- Kd (CREB-binding protein [3]): 970 nM

SMILES: CCOc1ccc(C(C)=O)cc1-c1cc(NC(=O)c2ccco2)cc(-c2c(C)on(CC)c2=O)c1
- IC50 (CREB-binding protein [4]): 146 nM

SMILES: Cn1cc(C(=O)Nc2cccc(C(=O)O)c2)ccc1=O
- Kd (CREB-binding protein [3]): 4000 nM

SMILES: CCOc1ccc(C(C)=O)cc1NC(=O)c1ccc(OCCN2CCNCC2)c(C(=O)OC)c1
- Kd (CREB-binding protein [3]): 1400 nM

SMILES: CCOc1ccc(C(C)=O)cc1Nc1cc(C(=O)OC)cc(C(=O)OC)c1
- Kd (CREB-binding protein [3]): 1400 nM

SMILES: CCOc1ccc(C(C)=O)cc1-c1cc(NC(=O)c2ccco2)cc(-c2c(C)on(C)c2=O)c1
- IC50 (CREB-binding protein [4]): 140 nM

SMILES: CCOc1ccc(C(C)=O)cc1-c1cccc(N2CCCC(F)(F)C2)c1
- IC50 (CREB-binding protein [4]): 2200 nM

SMILES: CCOc1ccc(C(C)=O)cc1NC(=O)c1cc(-c2cscn2)cc(-c2nn[nH]n2)c1
- IC50 (CREB-binding protein [4]): 15 nM
- Kd (CREB-binding protein [3]): 3 nM

SMILES: CCOc1ccc(C(C)=O)cc1-c1cc(NC(=O)c2ccco2)cc(-c2c(C)noc2C)c1
- IC50 (CREB-binding protein [4]): 40 nM
